According to paper PMC6392825 (ChemistryOpen, 2019):
Values after ≈ are worked out from the molar mass of the structure shown.

Legend:
Caco‐2 [1] = test: Cytotoxicity, mitochondrial activity; type: cell-based; conditions: Homo sapiens, Caco-2, 72 h, read-out: IC50 MTT
In short: (§1)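 Seeded at 20000 cells/well in DMEM and grown 24 h at 37 °C, 10% CO2. Medium was then replaced with serum-free medium holding test compound (25 mM DMSO stock) at various concentrations for 72 h, in triplicate; doxorubicin was the positive control. MTT (5 mg/mL stock in PBS) added for 2 h, formazan dissolved in DMSO, A570. IC50 derived from % surviving cells, reported as mean ± SD combined with SRB data.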

EA.hy926 [2] = test: Cell growth inhibition, protein content; type: cell-based; conditions: Homo sapiens, EA.hy 926, 72 h, read-out: IC50 SRB
In short: (§2)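 Cell lines from ATCC, grown in DMEM+glutamax with 1% NEAA, 1% P/S and 10% FBS at 37 °C, 10% CO2. Seeded at 20000 cells/well for 24 h, then exposed to test compound (25 mM DMSO stock) for three days. Fixed with cold TCA for 1 h at 4 °C, stained 30 min with 0.4% SRB in 1% acetic acid, dissolved in 10 mM Tris, A490. Triplicate; IC50 given as mean ± SD combined with MTT data (n ≥ 3).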

[3] = Chemical antioxidant capacity, FRAP assay
HepG2 [4] = test: Intracellular ROS assay; type: cell-based; conditions: for activity at 1 µM / activity at 10 µM: Homo sapiens, HepG2, read-out: Intracellular ROS, percentage compared to the untreated control cells (ROS/SRB)
In short: (§3)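 Cells seeded at 20000/well and grown 24 h at 37 °C, 10% CO2, then treated with test compound at 10 and 1 μM in serum-free medium. NAC and doxorubicin served as controls. After a PBS wash, cells were loaded with 20 μM DCFH-DA for 30 min, washed, and held 1 h in phenol red-free DMEM. Fluorescence read at ex 485/em 535 nm and normalized to SRB in the same well. Reported as % of untreated control, n ≥ 3, two-tailed t-test with unequal variances.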

HepG2 [5] = test: Cytotoxicity, mitochondrial activity; type: cell-based; conditions: Homo sapiens, HepG2, 72 h, read-out: IC50 MTT
In short: as §1

EA.hy926 [6] = test: Intracellular ROS assay; type: cell-based; conditions: for activity at 1 µM / activity at 10 µM: Homo sapiens, EA.hy 926, read-out: Intracellular ROS, percentage compared to the untreated control cells (ROS/SRB)
In short: as §3

HT‐29 [7] = test: Cell growth inhibition, protein content; type: cell-based; conditions: Homo sapiens, HT-29, 72 h, read-out: IC50 SRB
In short: as §2

HT‐29 [8] = test: Intracellular ROS assay; type: cell-based; conditions: for activity at 1 µM / activity at 10 µM: Homo sapiens, HT-29, read-out: Intracellular ROS, percentage compared to the untreated control cells (ROS/SRB); for change of intracellular ROS in words: HT‐29, vs untreated control, 10 and 1 μM
In short: as §3

Caco‐2 [9] = test: Intracellular ROS assay; type: cell-based; conditions: for activity at 1 µM / activity at 10 µM: Homo sapiens, Caco-2, read-out: Intracellular ROS, percentage compared to the untreated control cells (ROS/SRB); for change of intracellular ROS in words: Caco‐2, vs untreated control, 10 and 1 μM
In short: as §3

HepG2 [10] = test: Cell growth inhibition, protein content; type: cell-based; conditions: Homo sapiens, HepG2, 72 h, read-out: IC50 SRB
In short: as §2

Caco‐2 [11] = test: Cell growth inhibition, protein content; type: cell-based; conditions: Homo sapiens, Caco-2, 72 h, read-out: IC50 SRB
In short: as §2

HT‐29 [12] = test: Cytotoxicity, mitochondrial activity; type: cell-based; conditions: Homo sapiens, HT-29, 72 h, read-out: IC50 MTT
In short: as §1

[13] = Water solubility, shake flask method, 0.1 M phosphate buffer pH 6.8; type: physicochemical; conditions: 37 °C, pH 6.8, aqueous buffer, thermodynamic from solid
EA.hy926 [14] = test: Cytotoxicity, mitochondrial activity; type: cell-based; conditions: Homo sapiens, EA.hy 926, 72 h, read-out: IC50 MTT
In short: as §1

Structure (SMILES)	IC50 (Caco‐2 [1]) [µM]	IC50 (EA.hy926 [2]) [µM]	FRAP (Trolox equivalent per μM) [3] [Trolox equivalent per μM]	activity at 1 µM (HepG2 [4]) [%]	activity at 10 µM (HepG2 [4]) [%]	IC50 (HepG2 [5]) [µM]	activity at 1 µM (EA.hy926 [6]) [%]	activity at 10 µM (EA.hy926 [6]) [%]	IC50 (HT‐29 [7]) [µM]	activity at 1 µM (HT‐29 [8]) [%]	activity at 10 µM (HT‐29 [8]) [%]	activity at 1 µM (Caco‐2 [9]) [%]	activity at 10 µM (Caco‐2 [9]) [%]	IC50 (HepG2 [10]) [µM]	IC50 (Caco‐2 [11]) [µM]	IC50 (HT‐29 [12]) [µM]	solubility at 90 min [13] [µM]	IC50 (EA.hy926 [14]) [µM]	FRAP (curcumin equivalent per μM) [3]	solubility at 24 h [13] [µM]	further results
COc1cc(/C=C/C(=O)CC(=O)/C=C/c2ccc(O)c(OC)c2)ccc1O [Cur, curcumin, reference compound]	47.6 ± 1.5	58.4 ± 4.2	1.00	90.8 ± 12	101 ± 8.8	25.3 ± 0.9	100 ± 7.7	97.6 ± 5.7	52.3 ± 3.8	106 ± 8.4	86.5 ± 4.5	131 ± 3.6	115 ± 7.2	22.1 ± 2.6	39.1 ± 0.1	43.4 ± 4.6	2.7 ± 0.1 (≈ 0.995 µg/mL)	46.8 ± 0.7			
COc1cc(/C=C/C(=O)/C=C(O)/C=C/c2cccc3cnccc23)ccc1O [3 e, (1E,4Z,6E)‐5‐Hydroxy‐1‐(4‐hydroxy‐3‐methoxyphenyl)‐7‐(isoquinolin‐5‐yl)hepta‐1,4,6‐triene‐3‐one]	6.9 ± 0.3	16.2 ± 0.6	0.21	103 ± 5.1	96.7 ± 4.3	4.7 ± 0.2	96.3 ± 4.3	120 ± 4.4	10.7 ± 1.6	80.6 ± 4.8	67.6 ± 5.1	92.8 ± 11.9	72.7 ± 5.1	7.3 ± 0.3	17.7 ± 3	1.3 ± 0.5	1.1 ± 0.2 (≈ 0.411 µg/mL)	5.2 ± 0.2	0.20 curcumin equivalent per μM	1.4 ± 0.2 (≈ 0.523 µg/mL)	change of intracellular ROS in words (Caco‐2 [9]): significantly decreased ROS production
Cc1c(C)c2c(c(C)c1O)CCC(C)(C(=O)O)O2 (stereo not shown) [Trolox, reference compound]																			1.00 curcumin equivalent per μM		
O=C1O[C@H]([C@@H](O)CO)C(O)=C1O [Ascorbic acid, ascorbic acid, reference compound]			0.60																0.57 curcumin equivalent per μM		
COc1cc(/C=C/C(=O)/C=C(O)/C=C/c2ccnc3ccccc23)ccc1O [3 d, (1E,4Z,6E)‐5‐Hydroxy‐1‐(4‐hydroxy‐3‐methoxyphenyl)‐7‐(quinolin‐4‐yl)hepta‐1,4,6‐triene‐3‐one]	46.3 ± 3.7	60.2 ± 10.4	0.20	90.7 ± 7.4	99.6 ± 11.7	44.8 ± 5.5	95.6 ± 7	132 ± 6.5	47.2 ± 2.2	71.3 ± 4.9	96.9 ± 8	94.2 ± 5	108 ± 4.4	55.4 ± 0.3	40.8 ± 1.6	47 ± 1	3.6 ± 1.1 (≈ 1.34 µg/mL)	42.3 ± 1.2	0.20 curcumin equivalent per μM	4.4 ± 1.3 (≈ 1.64 µg/mL)	
Cc1c(C)c2c(c(C)c1O)CC[C@@](C)(CCC[C@H](C)CCC[C@H](C)CCCC(C)C)O2 [α‐Tocopherol, α‐tocopherol, reference compound]			0.70																0.68 curcumin equivalent per μM		
CC(=O)N[C@@H](CS)C(=O)O [NAC, N‐acetyl‐L‐cysteine, reference compound]				77.1 ± 7.8	63.1 ± 4.3		84.2 ± 4.8	76.6 ± 8.3		82.7 ± 3.4	75.3 ± 3.3	83.7 ± 6.2	83.5 ± 5.1								change of intracellular ROS in words (HepG2 [4]; HepG2, vs untreated control, 10 and 1 μM): significant decrease in ROS generation; change of intracellular ROS in words (EA.hy926 [6]; EA.hy926, vs untreated control, 10 and 1 μM): significant decrease in ROS generation; change of intracellular ROS in words (HT‐29 [8]): significant decrease in ROS generation; change of intracellular ROS in words (Caco‐2 [9]): significant decrease in ROS generation
O=C(/C=C(O)/C=C/c1ccccn1)/C=C/c1c[nH]c2ccccc12 [3 j, (1E,4Z,6E)‐5‐Hydroxy‐1‐(1H‐indol‐3‐yl)‐7‐(pyridin‐2‐yl)hepta‐1,4,6‐trien‐3‐one]	35.5 ± 0.4	3.7 ± 0.2	0.16	92.6 ± 6.5	96.6 ± 5.9	38.9 ± 0.8	90.8 ± 2.4	111 ± 3.5	46 ± 3	114 ± 15.5	102 ± 6.4	98.2 ± 2.6	84.9 ± 7	34 ± 2.8	40.2 ± 1.9	33.8 ± 3.5	10.7 ± 0.4 (≈ 3.39 µg/mL)	1.4 ± 0.2	0.15 curcumin equivalent per μM	7.9 ± 0.2 (≈ 2.5 µg/mL)	
COc1cc(/C=C/c2cc(/C=C/c3cccnc3)[nH]n2)ccc1O [4 a, 2‐Methoxy‐4‐{(E)‐2‐[5‐((E)‐2‐(pyridin‐3‐yl)vinyl)‐1H‐pyrazol‐3‐yl]vinyl}phenol]	53.7 ± 6.1	60.7 ± 0.7	0.57	88.4 ± 6.3	83.1 ± 5.5	11.2 ± 0.1		97.3 ± 7.3	24 ± 1.6	61.3 ± 6.9	84.8 ± 3.8	79.1 ± 8.8	86.7 ± 2	> 75	18.7 ± 1.2	> 75	8.8 ± 0.4 (≈ 2.81 µg/mL)	18.5 ± 1.3	0.55 curcumin equivalent per μM	7.7 ± 0.7 (≈ 2.46 µg/mL)	antioxidant activity in words, FRAP [3]: comparable to ascorbic acid; change of intracellular ROS in words (HT‐29 [8]): significantly decreased ROS signal; change of intracellular ROS in words (Caco‐2 [9]): significantly decreased ROS production
